Consider 7 molecules from ChEMBL document CHEMBL1124499, “Metabolism of 3-(p-chlorophenyl)pyrrolidine. Structural effects in conversion of a prototype gamma-aminobutyric acid prodrug to lactam and gamma-aminobutyric acid type metabolites” (J Med Chem, 1989).

Broadly, the ED50 is the midpoint of the dose-response relation. Broadly, the TD50 is the dose at which the toxic effect under study appears in half of the subjects. A low value points to greater toxicity.

The subject of data set [1] is Mus musculus. The experiment in a line: Anticonvulsant activity by using subcutaneous pentylenetetrazole (Metrazol) seizure threshold test in mice. The data set is classed as functional. Conditions: for ED50: sc.
The species named for data set [2] is Mus musculus. In words: Anticonvulsant activity by using bicuculline test in mice. Type of data set: functional.
Data set [3] is filed under the species Mus musculus. The experiment in a line: Anticonvulsant activity by using maximal electroshock seizure test in mice. Type of data set: functional. Background: The maximal electroshock test induces tonic seizures with an electrical stimulus.
Data set [4] is filed under the species Mus musculus. In words: Anticonvulsant activity by using bicuculline test in mice; Inactive. The data set is classed as functional, organism-based.
Data set [5] concerns Mus musculus. The experiment in a line: Anticonvulsant activity by using subcutaneous pentylenetetrazole (Metrazol) seizure threshold test in mice; Inactive. Type of data set: functional, organism-based.
The species named for data set [6] is Rattus norvegicus. The experiment in a line: Amount of metabolite produced in liver of rat at a concentration of 700 g of the compound. Type of data set: functional.
For data set [7], the species on record is Rattus norvegicus. In words: Amount of metabolite produced in brain of rat at a concentration of 700 g of the compound. Type of data set: functional.
The species entered for data set [8] is Rattus norvegicus. In words: Amount of metabolite produced in liver of rat at a concentration of 12000 g of the compound. The data set is classed as functional.
Data set [9] is filed under the species Mus musculus. The experiment in a line: Anticonvulsant activity by using rotarod toxicity test in mice. The data set is classed as functional. For orientation: Falling from the rotarod earlier than controls is read as motor impairment.
The species named for data set [10] is Rattus norvegicus. In words: Amount of metabolite produced in brain of rat at a concentration of 12000 g of the compound. The data set is classed as functional.
Data set [11] deals with Rattus norvegicus. The experiment in a line: Number of rats died by pretreatment with 55 mg/kg of compound (ip) in the presence of isoniazid after 49 mins out of 8 rats tested. The data set is classed as organism-based. Details: dose 55 mg/kg. Conditions: in vivo. An outline of the steps:
(§1)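 Male Wistar rats were pretreated with test agent at 55 mg/kg ip (200 mg/mL in saline or DMSO), then given isoniazid 425 mg/kg sc (180 mg/mL in saline).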

Data set [12] concerns Rattus norvegicus. The experiment in a line: Number of rats displaying convulsions by pretreatment with 55 mg/kg of compound (ip) in the presence of isoniazid after 49 mins out of 8 rats tested. Type of data set: functional. Put shortly: as §1
The test system of data set [13] is Rattus norvegicus. In words: In vivo formation of baclofen in 2 hr after administration of 5.5 mg/kg of compound intraperitoneally into 4 rats. Type of data set: functional, organism-based. Details: dose 5.5 mg/kg.
For data set [14], the species on record is Rattus norvegicus. In words: Amount of metabolite alpha-baclofen produced in brain of rat at a concentration of 12000 g of the compound; None detected. Type of data set: functional, organism-based.
Data set [15] relates to Rattus norvegicus. In words: In vivo formation of baclofen in 4 hr after administration of 5.5 mg/kg of compound intraperitoneally into 4 rats. The data set is classed as functional, organism-based. Details: dose 5.5 mg/kg.
Data set [16] relates to Rattus norvegicus. In words: In vivo formation of alpha-baclofen in 0-3 hr after administration of 55 mg/kg of compound intraperitoneally into 1r at. Further details: dose 55 mg/kg. Type of data set: functional, organism-based. Put shortly: (§2)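 Male Wistar rats housed in metabolism cages were given 55 mg/kg prodrug ip. Urine was collected at 3 and 6 h and assayed by HPLC/EC; cumulative amount is reported per rat. One rat was decapitated at 3 h, and its brain was homogenized in Tris-KCl and assayed by HPLC/EC.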

For data set [17], the species on record is Rattus norvegicus. In words: Amount of metabolite alpha-baclofen lactam produced in liver of rat at a concentration of 700 g of the compound. Type of data set: functional.
Data set [18] is filed under the species Rattus norvegicus. The experiment in a line: Amount of metabolite alpha-baclofen lactam produced in liver of rat at a concentration of 12000 g of the compound. Type of data set: functional.
Data set [19] is filed under the species Rattus norvegicus. In words: Amount of metabolite alpha-baclofen lactam produced in brain of rat at a concentration of 12000 g of the compound. Type of data set: functional.
Data set [20] deals with Rattus norvegicus. In words: In vivo formation of alpha-baclofen in 3-6h after administration of 55 mg/kg of compound intraperitoneally into 2 rats. The data set is classed as functional, organism-based. Details: dose 55 mg/kg. Put shortly:
as §2

For data set [21], the system named is Rattus norvegicus. The experiment in a line: In vivo formation of baclofen in 0-3 hr after administration of 55 mg/kg of compound intraperitoneally into 2 rats. The data set is classed as functional, organism-based. Further details: dose 55 mg/kg. Put shortly: as §2
For data set [22], the species on record is Rattus norvegicus. The experiment in a line: Amount of metabolite alpha-baclofen produced in liver of rat at a concentration of 700 g of the compound; None detected. The data set is classed as functional, organism-based.
Data set [23] relates to Rattus norvegicus. In words: In vivo formation of baclofen in 3-6h after administration of 55 mg/kg of compound intraperitoneally into 1r at. Type of data set: functional, organism-based. Further details: dose 55 mg/kg. Put shortly:
as §2

The species entered for data set [24] is Rattus norvegicus. In words: Amount of metabolite alpha-baclofen lactam produced in brain of rat at a concentration of 700 g of the compound. The data set is classed as functional.
Data set [25] deals with Rattus norvegicus. The experiment in a line: In vivo formation of alpha-baclofen in 0-3 hr after administration of 55 mg/kg of compound intraperitoneally into 2 rats. The data set is classed as functional, organism-based. Details: dose 55 mg/kg. Put shortly: as §2
Data set [26] is filed under the species Rattus norvegicus. In words: Amount of metabolite alpha-baclofen produced in liver of rat at a concentration of 12000 g of the compound; None detected. The data set is classed as functional, organism-based.
Data set [27] concerns Rattus norvegicus. In words: Number of rats died by pretreatment with 55 mg/kg of compound (ip) in the presence of isoniazid after 63 mins out of 6 rats tested. The data set is classed as functional. An outline of the steps: as §1
In data set [28] the test system is Rattus norvegicus. In words: In vivo formation of alpha-baclofen in 3-6h after administration of 55 mg/kg of compound intraperitoneally into 1r at. The data set is classed as functional, organism-based. Further details: dose 55 mg/kg. An outline of the steps:
as §2

Data set [29] is filed under the species Rattus norvegicus. The experiment in a line: Amount of metabolite alpha-baclofen produced in brain of rat at a concentration of 700 g of the compound; None detected. Type of data set: functional, organism-based.
Data set [30] relates to Rattus norvegicus. The experiment in a line: In vivo formation of baclofen in 3-6h after administration of 55 mg/kg of compound intraperitoneally into 2 rats. Further details: dose 55 mg/kg. The data set is classed as functional, organism-based. Put shortly:
as §2

Data set [31] deals with Rattus norvegicus. In words: In vivo formation of baclofen in 3h after administration of 55 mg/kg of compound intraperitoneally into 3 rats. Type of data set: functional, organism-based. Details: dose 55 mg/kg. An outline of the steps:
as §2

Data set [32] relates to Rattus norvegicus. The experiment in a line: Number of rats displaying convulsions by pretreatment with 55 mg/kg of compound (ip) in the presence of isoniazid after 63 mins out of 6 rats tested. Type of data set: functional. An outline of the steps: as §1
Data set [33] relates to Rattus norvegicus. In words: In vivo formation of baclofen in 0-3 hr after administration of 55 mg/kg of compound intraperitoneally into 1r at. Further details: dose 55 mg/kg. Type of data set: functional, organism-based. Put shortly:
as §2

Activity calls are given as the source filed them.

Take `NC(=O)CCC/N=C(\c1ccc(Cl)cc1)c1cc(F)ccc1O` [PROGABIDE]: the figures for the ED50 in the data set with Mus musculus [1], in the data set filed under Mus musculus [2] and in the data set filed under Mus musculus [3] were 30 mg/kg, 20 mg/kg and 75 mg/kg, respectively.
On to `O=C1NC(=O)C(c2ccccc2)(c2ccccc2)N1`, for which the ED50 result in the data set listed under Mus musculus [4] and in the data set on Mus musculus [5] was “inactive” in each case.
Turning to `NCC(CC(=O)O)c1ccc(Cl)cc1` (centres undefined) [BACLOFEN], the Activity turned out to be 0.197 µg/mL in the data set listed under Rattus norvegicus [6], 0.162 µg/mL in the data set listed under Rattus norvegicus [7], 0.13 µg/mL in the data set filed under Rattus norvegicus [8] and 0.097 µg/mL in the data set filed under Rattus norvegicus [10]. The Dose in the data set with Mus musculus [1] amounted to 50 mg/kg. Also, the TD50 in the data set filed under Mus musculus [9] amounted to 47 mg/kg. This molecule also had a 50% effective dose (ED50) in the data set filed under Mus musculus [3] greater than 600 mg/kg.
Consider `O=C1CC(c2ccc(Cl)cc2)CN1` (centres undefined), for which the Activity in the data set listed under Rattus norvegicus [6] was 26.4 µg/mL; in the data set listed under Rattus norvegicus [7], 2.11 µg/mL; in the data set filed under Rattus norvegicus [8] it was 14.6 µg/mL; in the data set filed under Rattus norvegicus [10] it was 0.28 µg/mL; in the data set on Rattus norvegicus [12] it was 2. Also, the ED50 was determined as 41 mg/kg in the data set with Mus musculus [1], 143 mg/kg in the data set listed under Mus musculus [2] and 68 mg/kg in the data set listed under Mus musculus [3]. In addition, the TD50 in the data set filed under Mus musculus [9] was determined as 117 mg/kg. The “No. of rats died” value in the data set on Rattus norvegicus [11] was determined as 1.
As for `CCC1(c2ccccc2)C(=O)NC(=O)NC1=O` [PHENOBARBITAL], the values for the ED50 with Mus musculus [1], in the data set filed under Mus musculus [2] and in the data set listed under Mus musculus [3] were 13 mg/kg, 38 mg/kg and 22 mg/kg, respectively. This molecule also registered a TD50 in the data set listed under Mus musculus [9] of 69 mg/kg.
`CCCC(CCC)C(=O)O` [VALPROIC ACID]: the ED50 was 149 mg/kg in the data set with Mus musculus [1] and 360 mg/kg in the data set filed under Mus musculus [2].
Regarding `Clc1ccc(C2CCNC2)cc1` (centres undefined), the Concentration in the data set on Rattus norvegicus [13] stood at 0.04 µg/mL; in the data set with Rattus norvegicus [15] it was 0.12 µg/mL; in the data set with Rattus norvegicus [16] it was 0.5 µg/mL; in the data set on Rattus norvegicus [20] it was 2.3 µg/mL; with Rattus norvegicus [21], 0 µg/mL; in the data set with Rattus norvegicus [23] it was 16 µg/mL. For the same molecule, the Concentration with Rattus norvegicus [25] is 0 µg/mL; in the data set on Rattus norvegicus [28], 2.6 µg/mL; in the data set with Rattus norvegicus [30] it was 9.4 µg/mL; in the data set on Rattus norvegicus [31], 24.3 ng/g; with Rattus norvegicus [33], 2 µg/mL. Also, the Activity result is “Not detected” in the data set listed under Rattus norvegicus [14]; 46.7 µg/mL in the data set filed under Rattus norvegicus [17]; 24.5 µg/mL in the data set filed under Rattus norvegicus [18]; 0.21 µg/mL in the data set filed under Rattus norvegicus [19]; “Not detected” in the data set listed under Rattus norvegicus [22]; 0.5 µg/mL in the data set filed under Rattus norvegicus [24]. The Activity result in the data set listed under Rattus norvegicus [26] was “Not detected”; in the data set on Rattus norvegicus [27] it was 0; in the data set listed under Rattus norvegicus [29] it was “Not detected”; in the data set with Rattus norvegicus [32], 6.
